# Test results published in PubChem BioAssay.
# The source made the active and inactive calls.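 Rule for the calls, unless noted: active = viability at or below 10% of carrier control in both of two separate runs; inconclusive = viability at or below 10% in only one of the two runs; inactive = the rest.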
# Tests used:
# [1] = SK-BR-3 cell growth inhibitors, pilot screen, 24 h, human (AID 572); settings: SK-BR-3 viability, CellTiter-Glo luminescence, at 10 µM, stronger effect = lower value;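 note: compound exposure lasted between 18 and 24 h rather than exactly 24 h; 100% = carrier-treated control wells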
# [2] = HUVEC growth inhibition – cell-based, human, primary screen (AID 575;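 active = viability at or below 30% in both replicate assays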;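 note: 100% = median of untreated cell wells with 0.1% DMSO on each plate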); settings: HUVEC proliferation, CellTiter-Glo luminescence, 72 h; at 10 µM; stronger effect = lower value
# In short: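 Test system – primary HUVEC, no more than 12 passages · Dosing – one dose, 10 µM final, 0.1% DMSO · Times – 72 h treatment at 37 °C · Measured by – ATP-based CellTiter-Glo luminescent read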
# [3] = growth inhibitors of H69AR lung tumor, primary screen, human, duplicate replicates (AID 580;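 active = viability at or under a set limit in both replicates, limit being median viability minus 3 SD, cut at about 48% in these data, passing the limit was not always enough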;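 note: 100% = mean luminescence of untreated wells and 0% = no signal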); settings: H69AR lung tumor cells viability, ATP luminescence, 72 h; at 10 µM; stronger effect = lower value
# [4] = reversal of MRP1-mediated doxorubicin resistance, pilot screen, H69AR cells, doxorubicin co-treatment (AID 601;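 active = viability loss from added drug above about 55%, and viability with drug at most 40%, in both replicates, limit read from the data, passing the limit was not always enough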); settings: CellTiter-Glo, 72 h, at 10 µM; for differential viability (reversal): stronger effect = higher value
# [5] = 384-well plate pilot, post-Golgi transport modulator project, inhibition of yeast transport mutant growth (AID 636; in the data active = inhibition above about 31%); settings: absorbance 615 nm, about 18 h, stronger effect = higher value
# [6] = growth suppression of yeast trafficking mutant, preliminary HTS, modulators of trafficking downstream of Golgi apparatus project, 1536-format plate, OD 615 nm (AID 637; in the data active = inhibition above about 30%); settings: yeast transport mutant growth, absorbance 615 nm, 18 h; stronger effect = higher value
# [7] = H69AR cells + 2 uM doxorubicin, measured here: viability with 2 uM doxorubicin, stronger effect = lower value
# [8] = H69AR cells, compound alone cytotoxicity
SMILES,viability [1],viability [2],viability [3],differential viability (reversal) ([4]; H69AR cells + 2 uM doxorubicin),"viability [4, 7]","viability [4, 8]",inhibition [5],inhibition [6]
O=C(Nc1nonc1NC(=O)C1CCCCC1)C1CCCCC1,111% (inactive),84.7% (inactive),89.9% (inactive),3.04% (inactive),86.8%,89.9%,-10% (inactive),1.94% (inactive)
COc1ccccc1OCc1nc2ccccc2[nH]1,69% (inactive),88.5% (inactive),99.3% (inactive),-5.04% (inactive),104%,99.3%,-6.16% (inactive),-0.55% (inactive)
CC(C)(C)NCC(O)c1cc(O)cc(O)c1 (configuration not stated),127% (inactive),109% (inactive),98.9% (inactive),7.49% (inactive),91.4%,98.9%,-2.73% (inactive),2.5% (inactive)
O=C(CSc1nc2ccccc2[nH]1)c1ccc2c(c1)OCO2,79% (inactive),99.8% (inactive),107% (inactive),22.7% (inactive),83.8%,107%,-0.68% (inactive),-5.16% (inactive)
CSC1=C(C#N)C(C)CC(=O)N1 (configuration not stated),91% (inactive),107% (inactive),115% (inactive),9.97% (inactive),105%,115%,-7.81% (inactive),2.18% (inactive)
COc1ccc(-c2ccc(=O)n(Cc3cc(=O)n4ccccc4n3)n2)cc1,102% (inactive),107% (inactive),97% (inactive),5.91% (inactive),91.1%,97%,-3.38% (inactive),4.36% (inactive)
Cc1cc(C)nc(SCCS(=O)Cc2ccc(Cl)cc2)n1 (configuration not stated),102% (inactive),99.4% (inactive),96.2% (inactive),4.69% (inactive),91.5%,96.2%,-2.34% (inactive),-3.11% (inactive)
CC(C)(C)C(=O)OCC1OC(n2cnc(C(N)=O)n2)C(O)C1O (configuration not stated),89% (inactive),99.1% (inactive),96.1% (inactive),1.56% (inactive),94.5%,96.1%,-8.22% (inactive),-2.36% (inactive)
CC1(C)Cc2c(c(=S)nc(-c3ccccc3)n2CCO)CO1,111% (inactive),106% (inactive),87.6% (inactive),-4.25% (inactive),91.9%,87.6%,-1.43% (inactive),-6.72% (inactive)
OC[C@H]1O[C@@H](n2cnc3c(Nc4ccccc4)ncnc32)[C@H](O)[C@@H]1O,95% (inactive),71.9% (inactive),84.4% (inactive),2.24% (inactive),82.1%,84.4%,-2.34% (inactive),1.17% (inactive)
COc1ccc(N=C2C(=O)Nc3ccccc32)cc1,103% (inactive),66.7% (inactive),75.4% (inactive),-4.16% (inactive),79.5%,75.4%,-0.4% (inactive),-1.45% (inactive)
CCOC(=O)c1ccc2[nH]c3c(c2c1)CCCCC3=O,80% (inactive),105% (inactive),99.5% (inactive),8.96% (inactive),90.5%,99.5%,-3.6% (inactive),-0.73% (inactive)
Cc1ccc(-n2nc3cc(Cl)c(NC(=O)c4ccco4)cc3n2)cc1,116% (inactive),92.6% (inactive),42.7% (active),-5.97% (inactive),48.7%,42.7%,-7.53% (inactive),2.7% (inactive)
CCCNC(=O)c1cc(S(=O)(=O)N2CCc3ccccc32)ccc1F,89% (inactive),113% (inactive),97% (inactive),6.73% (inactive),90.3%,97%,-6.13% (inactive),2.18% (inactive)
O=S(=O)(c1cccc2c(S(=O)(=O)N3CCCC3)cccc12)N1CCCC1,72% (inactive),107% (inactive),93.5% (inactive),5.26% (inactive),88.2%,93.5%,-9.18% (inactive),-0.55% (inactive)
CC(CCc1ccccc1)NCC(O)c1ccc(O)c(C(N)=O)c1 (configuration not stated),94% (inactive),104% (inactive),93.8% (inactive),1.8% (inactive),92%,93.8%,1.17% (inactive),-3.17% (inactive)
Cc1c(C)n(C(=O)CN2CCN(c3ccccn3)CC2)c2ccccc12,102% (inactive),81.2% (inactive),81.7% (inactive),-0.845% (inactive),82.5%,81.7%,-5.2% (inactive),-2.73% (inactive)

SMILES,viability [1],viability [2],viability [3],differential viability (reversal) ([4]; H69AR cells + 2 uM doxorubicin),"viability [4, 7]","viability [4, 8]",inhibition [5],inhibition [6]
COCCNC(=O)CN1CCC(NC(=O)Nc2ccc(C(F)(F)F)cc2)CC1,92% (inactive),96.5% (inactive),102% (inactive),8.66% (inactive),93.5%,102%,-5.54% (inactive),0.55% (inactive)
O=C1[C@@H]2C(c3ccccc3Cl)=NO[C@@H]2C(=O)N1Cc1ccccc1,96% (inactive),116% (inactive),104% (inactive),4.24% (inactive),100%,104%,-6.76% (inactive),3.09% (inactive)
COc1ccc(COC(=O)c2n[nH]c3ccccc23)cc1F,89% (inactive),85.2% (inactive),100% (inactive),8.74% (inactive),91.3%,100%,-9.45% (inactive),3.82% (inactive)
CC(C)OC(=O)CCCCCN1C(=O)CSC1=S,108% (inactive),86.7% (inactive),68.2% (inactive),-7.49% (inactive),75.7%,68.2%,-0.67% (inactive),-6.13% (inactive)
COCCSc1nnc(NC(=O)CSCc2ccccc2)s1,102% (inactive),103% (inactive),93.1% (inactive),6.87% (inactive),86.3%,93.1%,-11% (inactive),0.97% (inactive)
CCN(CCCNC(=O)COc1cc(=O)n(CC)c2ccccc12)c1ccccc1,86% (inactive),56.9% (inactive),74.7% (inactive),5.79% (inactive),68.9%,74.7%,-5.32% (inactive),-4.75% (inactive)
O=C(Cn1cnc2c(cnn2-c2ccccc2)c1=O)NCCc1ccccc1,102% (inactive),91.6% (inactive),91.8% (inactive),0.99% (inactive),90.8%,91.8%,-4.68% (inactive),-5.74% (inactive)
CC(=O)NCCC(=O)Nc1ccc(C)c(F)c1,110% (inactive),110% (inactive),91.4% (inactive),-17% (inactive),108%,91.4%,-2.05% (inactive),3.09% (inactive)
O=C(Nc1ccc(F)cc1)N(CCCN1CCOCC1)Cc1cc2cc3c(cc2[nH]c1=O)OCO3,85% (inactive),105% (inactive),90.8% (inactive),7.71% (inactive),83.1%,90.8%,-7.97% (inactive),2.55% (inactive)
O=C(CSc1nc2ccccc2o1)N1CCN(C(=O)c2ccco2)CC1,117% (inactive),102% (inactive),94.5% (inactive),1.25% (inactive),93.3%,94.5%,-6.67% (inactive),-1.45% (inactive)
O=c1c2cc3ccccc3n2cnn1Cc1ccccc1F,100% (inactive),57.9% (inactive),11.3% (active),-36.1% (inactive),47.4%,11.3%,-1.95% (inactive),2.3% (inactive)
Nc1nnnn1NCc1cccc(OCc2ccccc2)c1,112% (inactive),88.8% (inactive),104% (inactive),15.4% (inactive),89%,104%,-7.95% (inactive),3.71% (inactive)
CCOC(=O)CC(=O)CSc1nc(-c2cccnc2)ccc1C#N,118% (inactive),98.6% (inactive),68.4% (inactive),-24% (inactive),92.4%,68.4%,-3.97% (inactive),0% (inactive)
COc1ccc(Cl)c(NC(=O)NCCN2CCN(c3ccccc3)CC2)c1,102% (inactive),107% (inactive),90.4% (inactive),8.35% (inactive),82%,90.4%,-2% (inactive),1.27% (inactive)
Cc1ccc(S(=O)(=O)N2CCN(S(=O)(=O)N(C)C)CC2)cc1,123% (inactive),107% (inactive),103% (inactive),8.38% (inactive),94.7%,103%,-3.15% (inactive),-4.68% (inactive)
O=C1c2ccccc2C(=O)N1c1cccc(-c2nc3ccccc3o2)c1,114% (inactive),72.5% (inactive),111% (inactive),7.94% (inactive),103%,111%,-4.13% (inactive),-3.09% (inactive)
CCCCNC(=O)c1nnn(-c2ccccc2)c1N,88% (inactive),113% (inactive),92.2% (inactive),-0.63% (inactive),92.8%,92.2%,4.03% (inactive),2.3% (inactive)
